According to ChEMBL document CHEMBL1138203, “Structure-activity relationship analysis of the selective inhibition of transglutaminase 2 by dihydroisoxazoles” (J Med Chem, 2006):

These molecules were tested against T1, Protein-glutamine gamma-glutamyltransferase (Homo sapiens, UniProt P21980) (assay: Inhibition of human recombinant TG2 expressed in Escherichia coli).
T1 sequence (P21980 whole entry): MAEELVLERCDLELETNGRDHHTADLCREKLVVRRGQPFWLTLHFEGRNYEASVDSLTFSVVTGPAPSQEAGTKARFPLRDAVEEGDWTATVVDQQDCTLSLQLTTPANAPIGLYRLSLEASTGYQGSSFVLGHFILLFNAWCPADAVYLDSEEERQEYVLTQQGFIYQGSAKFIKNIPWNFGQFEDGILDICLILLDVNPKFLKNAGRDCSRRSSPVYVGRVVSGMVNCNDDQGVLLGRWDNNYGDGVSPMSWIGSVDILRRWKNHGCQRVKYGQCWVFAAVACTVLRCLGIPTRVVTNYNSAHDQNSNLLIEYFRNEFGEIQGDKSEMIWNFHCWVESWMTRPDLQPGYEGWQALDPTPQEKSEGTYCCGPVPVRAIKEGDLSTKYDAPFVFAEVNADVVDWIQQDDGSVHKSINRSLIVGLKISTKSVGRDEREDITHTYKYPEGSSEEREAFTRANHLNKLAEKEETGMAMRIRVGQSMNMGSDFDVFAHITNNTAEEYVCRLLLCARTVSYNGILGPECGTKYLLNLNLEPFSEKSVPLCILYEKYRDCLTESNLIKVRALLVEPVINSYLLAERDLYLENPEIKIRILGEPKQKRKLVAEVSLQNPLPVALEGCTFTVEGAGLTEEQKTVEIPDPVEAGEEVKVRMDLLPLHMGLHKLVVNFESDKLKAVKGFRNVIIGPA
Method in brief: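 Enzyme purified to >90%. Inhibitor at 0.001–0.3 mM. Reaction started by adding TG2; NADH loss read at 340 nm. KI and kinh came from fitting progress curves to irreversible-inhibition equations.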

Row | SMILES | Ki
1 | O=C(N[C@@H](Cc1c[nH]c2ccc(F)cc12)C(=O)NCC1CC(Br)=NO1)OCc1cnc2ccccc2c1 (some centres undefined) | 4 µM
2 | O=C(NC(Cc1c[nH]c2cc(F)ccc12)C(=O)NCC1CC(Br)=NO1)OCc1ccccc1 (centres undefined) | 18 µM
3 | O=C(N[C@@H](Cc1c[nH]c2ccc(F)cc12)C(=O)NC[C@@H]1CC(Br)=NO1)OCc1cnc2ccccc2c1 | 1.3 µM
4 | O=C(NC(Cc1c[nH]c2cccc(F)c12)C(=O)NCC1CC(Br)=NO1)OCc1ccccc1 (centres undefined) | 99 µM
5 | O=C(N[C@@H](Cc1ccc(O)cc1)C(=O)NCC1CC(Br)=NO1)OCc1cnc2ccccc2c1 (some centres undefined) | 41 µM
6 | O=C(N[C@@H](Cc1ccc(O)cc1)C(=O)NC[C@@H]1CC(Br)=NO1)OCc1ccccc1 | 68 µM
7 | O=C(NC(Cc1c[nH]c2ccc(F)cc12)C(=O)NCC1CC(Br)=NO1)OCc1cnc2ccccc2c1 (centres undefined) | 18 µM
8 | O=C(NC[C@@H]1CC(Br)=NO1)[C@@H]1CCCN1C(=O)OCc1cnc2ccccc2c1 | 11 µM
9 | O=C(NC(Cc1c[nH]c2ccc(O)cc12)C(=O)NCC1CC(Br)=NO1)OCc1cnc2ccccc2c1 (centres undefined) | 34 µM
10 | O=C(N[C@@H](Cc1ccc(O)cc1)C(=O)NC[C@@H]1CC(Br)=NO1)OCc1cnc2ccccc2c1 | 30 µM
11 | O=C(NC(Cc1c[nH]c2ncccc12)C(=O)NCC1CC(Br)=NO1)OCc1ccccc1 (centres undefined) | 22 µM
12 | O=C(NCC1CC(Br)=NO1)C1Cc2ccccc2N1C(=O)OCc1ccccc1 (centres undefined) | 138 µM
13 | O=C(NC(Cc1c[nH]c2ccc(F)cc12)C(=O)NCC1CC(Br)=NO1)OCc1ccccc1 (centres undefined) | 19 µM
14 | COc1ccc2[nH]cc(CC(NC(=O)OCc3cnc4ccccc4c3)C(=O)NCC3CC(Br)=NO3)c2c1 (centres undefined) | 51 µM
